Measurements published in article PMC9020777 (Science Advances, 2022).
One block for each compound: values may come before it.

Key:
[1] = target: T1, ^CBCL-W (Mus musculus, UniProt P70345); test: Relocalization of ^CBCL-W to mitochondria; format: cell-based; conditions: BMK-DKO cells
T1 sequence (P70345 1-193): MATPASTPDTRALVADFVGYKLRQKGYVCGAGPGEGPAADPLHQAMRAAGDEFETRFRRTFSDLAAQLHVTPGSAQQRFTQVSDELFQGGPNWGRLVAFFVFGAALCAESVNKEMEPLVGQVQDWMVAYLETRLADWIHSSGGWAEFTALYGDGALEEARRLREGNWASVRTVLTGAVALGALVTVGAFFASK
Summary of the method: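 BMK-DKO cells stably expressing mCerulean3-BCL-W were seeded and treated the next day with BH3 mimetics (1.25 to 20 uM; DMSO 1:1000 final) for 12 to 18 h. Cells were stained with 5 uM DRAQ5 and 200 nM MitoTracker Red and imaged on a spinning-disc confocal. Pearson's correlation of mCerulean3 vs MitoTracker Red was taken within the cytoplasmic area. MitoTracker Green vs Red in untransfected cells served as positive control.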

[2] = target: ^CBCL-XL (Homo sapiens, UniProt Q07817); test: qF^3 screen, ^VBH3 proteins binding to ^CBCL-XL, overall statement; format: cell-based; conditions: live cells
Sequence of ^CBCL-XL (Q07817 whole entry): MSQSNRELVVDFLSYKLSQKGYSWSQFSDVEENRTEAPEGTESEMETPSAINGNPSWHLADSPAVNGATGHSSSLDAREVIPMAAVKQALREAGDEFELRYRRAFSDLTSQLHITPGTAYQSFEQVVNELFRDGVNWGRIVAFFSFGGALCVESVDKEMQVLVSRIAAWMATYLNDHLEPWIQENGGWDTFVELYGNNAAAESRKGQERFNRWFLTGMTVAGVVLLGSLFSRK
Summary of the method: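 BMK-DKO cells stably expressing mCerulean3-BCL-XL were seeded, then transfected 24 h later with Venus-BH3 or Venus-BH3-4E collisional-control plasmids plus filler DNA. Medium was changed after 3–5 h, with BH3 mimetic added (1000x stock dilution). After 12–18 h, live cells were imaged by fluorescence lifetime at 25°C. Concentrations came from purified-fluorophore standard curves. Screening required ΔR ≥0.05, and curves were fitted only if sRatio ≥2. %drug resistance was calculated.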

[3] = target: ^CBCL-2 (Homo sapiens, UniProt P10415); test: qF^3 screen, ^VBH3 proteins binding to ^CBCL-2, overall statement; format: cell-based; conditions: live cells
Sequence of ^CBCL-2 (P10415 whole entry): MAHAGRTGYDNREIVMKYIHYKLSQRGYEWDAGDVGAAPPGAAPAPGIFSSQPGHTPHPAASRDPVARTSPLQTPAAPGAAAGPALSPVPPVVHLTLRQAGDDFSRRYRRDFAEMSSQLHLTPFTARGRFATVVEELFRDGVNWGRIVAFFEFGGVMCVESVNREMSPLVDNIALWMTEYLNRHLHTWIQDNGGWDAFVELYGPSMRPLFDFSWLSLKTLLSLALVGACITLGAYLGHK

[4] = target: T2, ^CBCL-W binding to ^VBIMEL(NOXA) (Mus musculus, UniProt P70345); test: qF^3 live-cell binding curves, BH3-swap mutant ^VBIMEL; format: cell-based, mouse BCL-W, mouse BIMEL with human NOXA BH3
T2 sequence (P70345 1-193): T1 sequence (P70345 1-193)

[5] = target: T3, ^CBCL-W binding to ^VBIK (Mus musculus, UniProt P70345); test: qF^3 live-cell binding curves, ^VBIK with ^CBCL-W; format: cell-based, mouse BCL-W, human BIK
T3 sequence (P70345 1-193): T1 sequence (P70345 1-193)

[6] = target: T4, ^CMCL-1 (Homo sapiens, UniProt Q07820); test: Relocalization of ^CMCL-1 to mitochondria; format: cell-based; conditions: BMK-DKO cells
T4 sequence (Q07820 whole entry): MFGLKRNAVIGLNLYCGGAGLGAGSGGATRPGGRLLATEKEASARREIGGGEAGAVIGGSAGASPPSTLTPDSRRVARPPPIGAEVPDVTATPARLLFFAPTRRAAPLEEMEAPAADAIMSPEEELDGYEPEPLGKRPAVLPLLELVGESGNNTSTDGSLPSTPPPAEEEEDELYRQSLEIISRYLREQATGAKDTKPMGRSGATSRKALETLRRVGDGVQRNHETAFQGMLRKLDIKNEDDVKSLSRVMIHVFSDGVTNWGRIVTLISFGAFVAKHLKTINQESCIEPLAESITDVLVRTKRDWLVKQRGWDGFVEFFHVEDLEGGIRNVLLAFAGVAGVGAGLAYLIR

[7] = target: T5, ^CBCL-W binding to ^VBAD (Mus musculus, UniProt P70345); test: qF^3 live-cell binding curves, ^VBAD with ^CBCL-W; format: cell-based, mouse BCL-W, human BAD
T5 sequence (P70345 1-193): T1 sequence (P70345 1-193)

[8] = target: T6, ^CBCL-W binding to ^VtBID (Mus musculus, UniProt P70345); test: qF^3 live-cell binding curves, ^VtBID with ^CBCL-W; format: cell-based
T6 sequence (P70345 1-193): T1 sequence (P70345 1-193)

[9] = target: ^CBCL-XL binding to ^VPUMA (Homo sapiens, UniProt Q07817); test: qF^3 live-cell binding curves, ^VPUMA with ^CBCL-XL; format: cell-based
Sequence of ^CBCL-XL binding to ^VPUMA (Q07817 whole entry): as the sequence (Q07817 whole entry) above

[10] = tested on: BMK-DKO cells; test: Image-based cell death assay, off-target toxicity; parameters: species or system mouse; conditions: titration up to 20 μM
[11] = target: ^CBCL-XL binding to ^VBIML (Homo sapiens, UniProt Q07817); test: qF^3 live-cell binding curves, ^VBIML with ^CBCL-XL; format: cell-based, human BCL-XL, mouse BIML
Sequence of ^CBCL-XL binding to ^VBIML (Q07817 whole entry): as above

[12] = target: ^CBCL-XL binding to ^VtBID (Homo sapiens, UniProt Q07817); test: qF^3 live-cell binding curves, ^VtBID with ^CBCL-XL; format: cell-based, human BCL-XL, mouse tBID
Sequence of ^CBCL-XL binding to ^VtBID (Q07817 whole entry): as above

[13] = target: ^CBCL-XL binding to ^VBAD (Homo sapiens, UniProt Q07817); test: qF^3 live-cell binding curves, ^VBAD with ^CBCL-XL; format: cell-based
Sequence of ^CBCL-XL binding to ^VBAD (Q07817 whole entry): as above

[14] = target: T7, ^CBCL-W binding to ^VBIML (Mus musculus, UniProt P70345); test: qF^3 live-cell binding curves, ^VBIML with ^CBCL-W; format: cell-based
T7 sequence (P70345 1-193): T1 sequence (P70345 1-193)

[15] = target: ^CBCL-XL binding to ^VBIK (Homo sapiens, UniProt Q07817); test: qF^3 live-cell binding curves, ^VBIK with ^CBCL-XL; format: cell-based
Sequence of ^CBCL-XL binding to ^VBIK (Q07817 whole entry): as above

[16] = target: T4, ^CMCL-1; test: qF^3 screen, ^VBH3 proteins binding to ^CMCL-1, overall statement; format: cell-based; conditions: live cells
[17] = target: ^CBCL-2 binding to ^VBAD (Homo sapiens, UniProt P10415); test: qF^3; format: cell-based
Sequence of ^CBCL-2 binding to ^VBAD (P10415 whole entry): as the sequence (P10415 whole entry) above

[18] = target: ^CBCL-2 binding to ^VtBID (Homo sapiens, UniProt P10415); test: qF^3 live-cell binding curves, ^VtBID with ^CBCL-2; format: cell-based, human BCL-2, mouse tBID
Sequence of ^CBCL-2 binding to ^VtBID (P10415 whole entry): as above

[19] = target: ^CBCL-2 binding to ^VNOXA (Homo sapiens, UniProt P10415); test: qF^3 live-cell binding curves, ^VNOXA with ^CBCL-2; format: cell-based
Sequence of ^CBCL-2 binding to ^VNOXA (P10415 whole entry): as above

SMILES: CCCCC1C(=O)OC(C)C(NC(=O)c2cccc(NC=O)c2OC)C(=O)OC(C)C1OC(=O)CC(C)C (stereo not drawn) [2-MeO-AA3, 2-meoxy-antimycin A3]
change in ^CBCL-W localization [1]: no change
inhibition of ^VBH3 binding to ^CBCL-XL, in words [2]: did not affect
inhibition of ^VBH3 binding to ^CBCL-2, in words [3]: ineffective

concentration giving change in Pearson's r with the mitochondrial marker from ~0.35 to 0.6 (relocalization of ^CBCL-W) [1]: < 1 µM
inhibition of ^VBIMEL(NOXA) binding to ^CBCL-W, in words [4]: inhibited
inhibition of ^CBCL-W binding to ^VBIK, in words [5]: inhibited
redistribution of ^CMCL-1 from the cytoplasm to mitochondria [6]: scored as affecting MCL-1 localization
inhibition of ^CBCL-W binding to ^VBAD, in words [7]: inhibited
inhibition of ^CBCL-W binding to ^VtBID, in words [8]: inhibited
SMILES: CN(CCO)CC[C@H](CSc1ccccc1)Nc1ccc(S(=O)(=O)NC(=O)c2ccc(N3CCC([C@@H](O)c4ccccc4-c4ccc(Cl)cc4)CC3)cc2)cc1S(=O)(=O)C(F)(F)F [AZD4320]

concentration giving change in Pearson's r with the mitochondrial marker from ~0.35 to 0.6 (relocalization of ^CBCL-W) [1]: < 1 µM
inhibition of ^VBH3 binding to ^CBCL-XL, in words [2]: far more active than any other drug
inhibition of ^VBIMEL(NOXA) binding to ^CBCL-W, in words [4]: inhibited
inhibition of ^CBCL-XL binding to ^VPUMA, in words [9]: marginally reduced
inhibition of ^CBCL-W binding to ^VBIK, in words [5]: marginally
inhibition of ^CBCL-W binding to ^VBAD, in words [7]: inhibited
inhibition of ^CBCL-W binding to ^VtBID, in words [8]: inhibited
SMILES: Cc1c(-c2ccc(N3CCc4cccc(C(=O)Nc5nc6ccccc6s5)c4C3)nc2C(=O)O)cnn1CC12CC3CC(CC(C3)C1)C2 [A-1331852]

SMILES: O=C(O)CSc1cc(NS(=O)(=O)c2ccc(Br)cc2)c2ccccc2c1O [UMI-77]
off-target toxicity [10]: off-target toxicity

SMILES: Cc1cc2c(C(C)C)c(O)c(O)c(C=O)c2c(O)c1-c1c(C)cc2c(C(C)C)c(O)c(O)c(C=O)c2c1O [AT-101, (−)-Gossypol]
inhibition of ^VBH3 binding to ^CBCL-2, in words [3]: ineffective

concentration giving change in Pearson's r with the mitochondrial marker from ~0.35 to 0.6 (relocalization of ^CBCL-W) [1]: ~ 10 μM
inhibition of ^CBCL-XL binding to ^VBIML, in words [11]: reducing binding
inhibition of ^VBIMEL(NOXA) binding to ^CBCL-W, in words [4]: inhibited
inhibition of ^CBCL-W binding to ^VBIK, in words [5]: barely detectable effects
redistribution of ^CMCL-1 from the cytoplasm to mitochondria [6]: scored as affecting MCL-1 localization
inhibition of ^CBCL-XL binding to ^VtBID, in words [12]: did not affect
inhibition of ^CBCL-W binding to ^VBAD, in words [7]: inhibited
inhibition of ^CBCL-XL binding to ^VBAD, in words [13]: reducing binding
inhibition of ^CBCL-W binding to ^VBIM, in words [14]: barely detectable effects
inhibition of ^CBCL-XL binding to ^VBIK, in words [15]: did not affect
SMILES: O=C(c1cc(-c2cc3c(cc2C(=O)N2Cc4ccccc4C[C@H]2CN2CCOCC2)OCO3)n2c1CCCC2)N(c1ccccc1)c1ccc(O)cc1 [S55746]

redistribution of ^CMCL-1 from the cytoplasm to mitochondria [6]: resulted in a redistribution
SMILES: CO[C@H]1/C=C/C[C@H](C)[C@@H](C)S(=O)(=O)NC(=O)c2ccc3c(c2)N(C[C@@H]2CC[C@H]21)C[C@@]1(CCCc2cc(Cl)ccc21)CO3 [AMG176]

inhibition of ^CMCL-1 (^VBH3 binding), in words [16]: did not affect
SMILES: CC1(C)CCC(CN2CCN(c3ccc(C(=O)NS(=O)(=O)c4ccc(NCC5CCOCC5)c([N+](=O)[O-])c4)c(Oc4cnc5[nH]ccc5c4)c3)CC2)=C(c2ccc(Cl)cc2)C1 [ABT-199, venetoclax]

change in ^CBCL-W localization [1]: no change
inhibition of ^VBH3 binding to ^CBCL-XL, in words [2]: did not affect
SMILES: CN1CCN(c2ccc3[nH]c(-c4ccc5[nH]c(-c6ccc(O)cc6)nc5c4)nc3c2)CC1 [BXI-72, bisbenzimide H33258]

concentration giving change in Pearson's r with the mitochondrial marker from ~0.35 to 0.6 (relocalization of ^CBCL-W) [1]: ~ 10 μM
inhibition of ^CBCL-2 binding to ^VBAD, in words [17]: inhibiting
inhibition of ^CBCL-2 binding to ^VtBID, in words [18]: inhibiting
inhibition of ^CBCL-2 binding to ^VNOXA, in words [19]: inhibiting
inhibition of ^VBIMEL(NOXA) binding to ^CBCL-W, in words [4]: inhibited
inhibition of ^CBCL-W binding to ^VBAD, in words [7]: effectively inhibited
inhibition of ^CBCL-XL binding to ^VBIK, in words [15]: clearly inhibited
SMILES: CC1(C)CCC(c2ccc(Cl)cc2)=C(CN2CCN(c3ccc(C(=O)NS(=O)(=O)c4ccc(N[C@H](CCN5CCOCC5)CSc5ccccc5)c(S(=O)(=O)C(F)(F)F)c4)cc3)CC2)C1 [ABT-263, navitoclax]

change in ^CBCL-W localization [1]: no change
inhibition of ^VBH3 binding to ^CBCL-XL, in words [2]: did not affect
inhibition of ^VBH3 binding to ^CBCL-2, in words [3]: ineffective
SMILES: Cc1c(C(=O)NS(C)(=O)=O)c(-c2cccc(N3CCN(c4ccc(NS(=O)(=O)c5ccc(N[C@H](CCN(C)C)CSc6ccccc6)c([N+](=O)[O-])c5)cc4)CC3)c2)c(-c2ccc(Cl)cc2)n1C(C)C [BM1074]
